From PubChem BioAssay
A selection: hits, their analogues and other compounds. The true share with any hit is near 3.7%.
KCNK9 block: blocks the human KCNK9 two-pore domain potassium channel; 1.2% of 310,000 active; AID 488922; Q9NPC2; HEK293 KCNK9, FluxOR thallium flux fluorescence; active compounds read low; B-score at 10 µM;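 active means ratio B-score over 3 SD below the library mean, with starting fluorescence within 5 SD of its mean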;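 further: negative B-score means less thallium flux so channel inhibition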
Target sequence (Q9NPC2 whole entry, looked up, the tested form may be a part): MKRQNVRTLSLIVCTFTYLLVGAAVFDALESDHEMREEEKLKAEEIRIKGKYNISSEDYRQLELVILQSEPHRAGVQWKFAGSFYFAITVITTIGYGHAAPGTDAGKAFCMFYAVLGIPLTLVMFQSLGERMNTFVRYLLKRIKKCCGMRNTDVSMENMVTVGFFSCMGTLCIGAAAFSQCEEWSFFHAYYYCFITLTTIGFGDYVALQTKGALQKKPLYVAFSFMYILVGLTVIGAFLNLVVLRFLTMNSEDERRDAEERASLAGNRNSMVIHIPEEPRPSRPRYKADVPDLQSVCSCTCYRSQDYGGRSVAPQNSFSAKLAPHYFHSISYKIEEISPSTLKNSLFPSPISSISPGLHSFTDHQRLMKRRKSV
KCNQ1 pot: potentiators or activators of human KCNQ1 potassium channel | CHO-K1 KCNQ1, thallium flux FluxOR fluorescence; active compounds read high | AID 2648 | 0.35% of 310,000 active | B-score at 10 µM | P51787;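 active means fluorescence ratio B-score, a plate-corrected score, at least three library SD, with initial intensity B-score within 5 SD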
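Material: CHO-K1 cells stably expressing KCNQ1. Medium: assay buffer for compound exposure, DMSO matched across wells. Reagent: K+/Tl+ depolarizing stimulus. Compound dosing: single-concentration screen. Times: 37 °C overnight plating, 90-min dark dye load, 20-min compound pretreatment. Technique: FluxOR Tl+ flux fluorescence.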
KCNK3 block: human KCNK3 channel inhibition, primary screen | AID 602410 | B-score at 10 µM | CHO-KCNK3 thallium flux, FluxOR fluorescence; active compounds read low | O14649 | 0.84% of 340,000 active;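 active means B-score under library mean minus 4 SD, starting fluorescence ratio at most library mean plus 5 SD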;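 further: more negative B-score means stronger inhibition of thallium flux through KCNK3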
hERG protect: compounds protecting human hERG from proarrhythmic drug block. Q12809. AID 1511. activation (rescue from dofetilide block), less the hit threshold, % at 10 µM. 0.51% of 310,000 active. CHO-hERG, FluxOR thallium flux, dofetilide IC70 present;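 active means activation above the mean of controls blocked by dofetilide plus 5 SD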;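 further: thallium influx through hERG after potassium depolarization seen as dye fluorescence rise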
KCNQ1 block: blocks the human KCNQ1 potassium channel. P51787. CHO-K1 KCNQ1, FluxOR thallium flux fluorescence; active compounds read high. B-score at 10 µM. 1.3% of 310,000 active;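 active means compounds whose thallium flux B-score, printed positive for inhibition, exceeds three library SD while starting fluorescence stays within three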;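 further: channel opened by potassium depolarization with thallium stimulus after 20 min compound exposure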
Kir21 block: inhibitors of mouse Kir2.1 inward-rectifier potassium channel | B-score at 10 µM | P35561 | 0.85% of 310,000 active | HEK293-Kir2.1, FluxOR thallium flux fluorescence; active compounds read low;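 active means fluorescence ratio B-score at or below minus 3 SD of library scores, with starting-brightness B-score within 2 SD, cut at about -4.2 in these data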;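 further: channel flux triggered by added potassium and thallium sulfate stimulus; B-score of peak minus minimum fluorescence over baseline after thallium stimulus; more negative B-score means stronger Kir2.1 block with less thallium influx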
KCNK9 inh conf: confirmation of human KCNK9 potassium channel inhibitors | shares compounds with KCNK9 block | HEK293 KCNK9 cells, FluxOR thallium flux fluorescence | inhibition, % at 10 µM | 43% of 4,900 active;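 active means thallium signal inhibited by more than 5 SD of the compound-free buffer control wells, on both duplicate plates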
Kir21 sel: tests whether KCNK9 modulators also affect mouse Kir2.1 | shares compounds with KCNK9 block | Kir2.1 cells, FluxOR thallium flux fluorescence | inhibition, % at 10 µM | 4% of 4,900 active | AID 492993;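 active means thallium signal drop more than 5 SD beyond the mean of the no-compound control wells, seen in both duplicate plates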;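 further: signal is fluorescence rise after thallium addition divided by baseline fluorescence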
KCNK9 uninduced: second check of KCNK9 modulator effects in non-induced HEK293 cells | inhibition, % at 10 µM | FluxOR thallium flux | 40% of 4,900 active | shares compounds with KCNK9 block;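 active means thallium signal drop beyond 5 SD of the untreated control mean, on both duplicate plates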
A number is an active result; 0 = inactive; - = no result shown.

SMILES	KCNK9 block	KCNQ1 pot	KCNK3 block	hERG protect	KCNQ1 block	Kir21 block	KCNK9 inh conf	Kir21 sel	KCNK9 uninduced
O=C(Cc1coc2cc3c(cc12)CCC3)OCc1cc(=O)n2c(n1)sc1ccccc12	0	0	0	0	0	0	0	0	0
N#C/C(C(=O)Nc1ccc(Cl)cc1)=C(/S)Nc1ccccc1	0	0	0	0	0	0	0	0	0
COc1ccccc1CNC(=O)COC(=O)/C=C/c1ccc2ccccc2n1	-	-	0	-	-	-	-	-	-
CC(C)Oc1ccc(CNC(=O)Cn2c(=O)oc3ccccc32)cc1	0	0	0	0	0	0	-	-	-
Cc1ccc(/C=N/Nc2nc(C(C)(C)C)cs2)o1	0	18	0	10	0	0	0	0	0
Nc1ccc(C(=O)N2N=C(c3ccccc3)CC2(O)C(F)(F)F)cc1 (stereo not drawn)	0	0	0	0	0	0	-	-	-
COc1ccc(NC(C#N)c2ccccc2OCc2ccccc2)cc1 (stereo not drawn)	-8.3	0	0	0	0	0	0	0	24%
CCCc1cc(=O)oc2c(C)c(OCC(=O)Nc3cccnc3)ccc12	0	0	0	0	0	0	-	-	-
COc1ccc(CSCC(=O)Nc2ccccc2SC)cc1	0	0	0	0	0	0	0	0	0
COc1ccc(Nc2ccc(Cl)nn2)cc1	0	0	0	0	0	0	-	-	-
CCN(CC)S(=O)(=O)c1cccc(C(=O)NNC(=O)c2ccc3[nH]c(=O)c(=O)[nH]c3c2)c1	0	0	0	0	0	0	-	-	-
Cc1cccc(C(=O)Nc2ccccc2C(=O)OCC(=O)Nc2ccc(C#N)cc2)c1	-9.3	0	0	0	0	0	32.0%	0	28.0%
Cc1ccc(CN2CC(C(=O)Nc3ccc(S(=O)(=O)N4CCCCC4)cc3)CC2=O)cc1 (stereo not drawn)	0	0	0	0	0	0	-	-	-
C=CCc1ccc(OCCOCCN(C)C)c(OC)c1	0	0	0	0	0	0	-	-	-
CC(C)(C)n1nnnc1C(c1cccs1)N(Cc1ccc(Cl)cc1)CC1CCCO1 (stereo not drawn)	-16	0	0	0	0	0	62%	0	42%
CCCCOn1c(C)c(C(=O)OCC)c2c3nonc3ccc21	-8.4	0	0	0	0	0	33%	0	32%
CC(C)OCCCn1c(=NC(=O)c2cccs2)c(C#N)cc2c(=O)n3ccccc3nc21	-8.51	0	0	0	0	0	25.5%	0	33.0%
O=[N+]([O-])c1ccc(Cl)cc1CNc1ccc(F)c(F)c1	-8.5	0	0	0	0	0	33%	0	27%
Cc1ccc(CSCC(=O)NCc2ccc(F)cc2)cc1	0	0	0	0	0	0	-	-	-
O=S(=O)(c1ccccc1)N1CCN(Cc2cccc(Br)c2)CC1	0	0	0	0	0	0	-	-	-
CCSc1cnn(-c2ccccc2)c(=O)c1SCC	0	0	0	0	0	0	-	-	-
COc1ccc(NC(=O)c2ccc(S(=O)(=O)N(C)c3ccccc3)cc2)cn1	0	0	0	0	0	0	-	-	-
O=C(OCc1ccc(Br)cc1)c1cccc(S(=O)(=O)N2CCCC2)c1	-12	0	0	0	0	0	0	0	34%
O=C(O)Cn1cc(C(=O)c2cccs2)c2ccccc21	0	0	0	0	0	0	-	-	-
COc1ccccc1Oc1ccc(N/C=C/C(=O)c2ccc(C)o2)cc1	0	0	0	0	0	0	0	0	0
SMILES	KCNK9 block	KCNQ1 pot	KCNK3 block	hERG protect	KCNQ1 block	Kir21 block	KCNK9 inh conf	Kir21 sel	KCNK9 uninduced
Cc1ccc2c(c1)CCCN2C(=O)CSc1ccccc1	0	0	0	0	0	0	0	0	0
Cc1ccc(CCNC(=O)CSCc2ccc(F)cc2)cc1	0	0	0	0	0	0	0	0	0
Cc1ccc(CSCC(=O)Nc2ccccc2F)cc1	0	0	0	0	0	0	0	0	0
COCc1ccc(C(=O)N2CCCC(Nc3ccc(F)c(F)c3)C2)s1 (stereo not drawn)	0	0	0	0	0	0	-	-	-
CCc1ccccc1NC(=O)c1ccc(-n2c(C)ccc2C)cc1	-8.5	0	0	0	0	0	32%	0	0
O=C(CCC1CCCC1)Nc1cccn(Cc2ccccc2Br)c1=O	0	0	0	0	0	0	0	0	26%
NS(=O)(=O)c1ccc(CCNC(=O)C(=O)C2C(=O)Nc3ccccc32)cc1 (stereo not drawn)	0	0	0	0	0	0	-	-	-
O=S(=O)(c1cccc(Br)c1)N1CCN(CCc2ccccc2)CC1	0	0	0	0	0	0	0	0	0
O=C(COc1ccccc1F)Nc1ccccc1C(=O)NC1CC1	-	-	0	-	-	-	-	-	-
CCOc1ccccc1CNC(=O)CCCc1cn(C)c2ccccc12	0	0	0	0	0	0	0	0	0
N=c1n(CC(=O)c2cccc([N+](=O)[O-])c2)c2ccccc2n1Cc1ccccc1	0	0	0	0	0	0	-	-	-
COc1cccc(N(CC(=O)NC2CCCCC2)C(=O)Cn2nnc(-c3ccc(C)o3)n2)c1	0	0	0	0	0	0	-	-	-
COC(=O)[C@]1(C)N[C@H](CN(C)C(=O)c2ccc(F)cc2)[C@@H]2C(=O)N(Cc3ccccc3)C(=O)[C@@H]21	-	-	0	-	-	-	-	-	-
COc1ccc(CCNc2nc(C)nc3c2nnn3Cc2ccccc2)cc1	0	0	0	0	0	0	0	0	0
O=C(CC(Nc1ccc(F)cc1)c1ccccc1)c1ccccc1 (stereo not drawn)	-11	0	0	0	0	0	0	0	0
CC1CC(C)CN(C(=O)c2ccc3c(c2)N(Cc2ccccc2)CCS3)C1 (stereo not drawn)	-8.2	0	-12	0	0	0	51%	0	34%
O=C(O)Cc1cn(Cc2cccc(Cl)c2)c2ccccc12	0	0	0	0	0	0	-	-	-
COc1ccc(Cl)cc1Nc1nc(C)nc2c1nnn2Cc1ccccc1	0	0	0	0	0	0	-	-	-
CCOc1ccc(NC2=C(Cl)C(=O)N(C3CCCCC3)C2=O)cc1	0	0	0	0	0	0	-	-	-
CC1CCCCN1C(=O)CSc1nc2cc3c(cc2c(=O)n1Cc1ccc2c(c1)OCO2)OCO3 (stereo not drawn)	0	0	0	0	0	0	0	0	24%
